CYP2C9 activ – increases human cytochrome P450 2C9 activity. P11712. actives 1.4% (n = 96,000). activation factor at 5 µM. recombinant CYP2C9, luciferin-H conversion, luminescence; stronger effect = higher value; factor 1 = untreated enzyme, 0 = blocked;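 active means activation factor of 2 or more for CYP2C9 at a 5 µM dose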;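 further: 0 = sulfaphenazole-blocked wells and 1 = vehicle-only wells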
Target sequence (P11712 whole entry, looked up): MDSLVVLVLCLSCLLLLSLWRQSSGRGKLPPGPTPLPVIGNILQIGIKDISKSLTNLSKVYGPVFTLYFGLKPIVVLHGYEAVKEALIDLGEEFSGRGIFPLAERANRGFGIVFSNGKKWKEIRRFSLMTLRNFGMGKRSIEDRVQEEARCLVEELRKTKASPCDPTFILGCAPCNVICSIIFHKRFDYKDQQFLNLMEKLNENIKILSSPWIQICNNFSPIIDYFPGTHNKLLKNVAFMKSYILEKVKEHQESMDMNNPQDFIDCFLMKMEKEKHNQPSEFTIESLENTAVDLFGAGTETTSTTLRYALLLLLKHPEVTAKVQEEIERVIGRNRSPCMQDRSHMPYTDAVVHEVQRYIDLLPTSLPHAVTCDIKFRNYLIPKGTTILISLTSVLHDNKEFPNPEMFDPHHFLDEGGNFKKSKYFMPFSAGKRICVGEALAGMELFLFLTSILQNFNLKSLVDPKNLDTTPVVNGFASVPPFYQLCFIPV
Cav3 T inh – blocks human Cav3.2 T-type calcium channel | O95180 | Cav3.2-expressing cells, Fluo-4 calcium fluorescence FDSS; stronger effect = lower value | B-score at 10 µM | actives 4% (n = 100,000);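 active means single-dose well whose peak fluorescence ratio is a statistical outlier from its plate by either plate-standardised score or position-corrected B-score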
CYP2C19 act – cytochrome P450 2C19 (human) activation; recombinant CYP2C19, luciferin-H EGE luminescence; stronger effect = higher value; 0 = fully inhibited enzyme, 1 = untreated enzyme; 96,000 tested, under 10 active; activation factor at 5 µM;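 active means activation factor of at least 2 at 5 µM in the primary screen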;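 further: 0 = wells with 2.5 mM tranylcypromine and 1 = vehicle-only wells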
HIV Rev-RRE inh – disrupts HIV-1 Rev binding to RRE RNA; Rev peptide-RRE RNA binding, FRET; inhibition, % at 8 µM; actives 0.79% (n = 97,000); AID 704;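 active means inhibition above the screen-wide mean plus 3 SD, cut at about 35% in these data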;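 further: 0% = median DMSO wells and 100% = median Neomycin B control wells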
Target sequence (P05866 whole entry, looked up): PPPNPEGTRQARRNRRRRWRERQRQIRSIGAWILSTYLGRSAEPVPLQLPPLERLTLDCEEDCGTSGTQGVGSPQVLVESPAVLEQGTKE
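Test system – labelled RRE RNA duplex and labelled Rev peptide · Signal – fluorescein-to-Cy5 FRET, 480 nm excitation · Evaluation – % inhibition of FRET ratio versus controls · Benchmarks – DMSO low control, neomycin B high control · Incubation – 5 min RNA-compound premix plus 15 min binding step, 25 °C · Medium – HEPES pH 7.5 salt buffer with EDTA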
CYP2C19 inh – blocks human cytochrome P450 2C19. P33261. CYP2C19 Supersomes, luciferin-H EGE luminescence, 30 min. inhibition, % at 5 µM. actives 21% (n = 96,000);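 active means CYP2C19 inhibition above a set limit at 5 µM in the primary screen, cut at about 50% in these data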;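 further: plate controls were negative control wells for no effect and 2.5 mM tranylcypromine positive control for full effect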
CYP2C9 inh – human CYP2C9 inhibition | CYP2C9 Supersomes, luciferin-H conversion, luminescence | inhibition, % at 5 µM | actives 20% (n = 96,000) | AID 777;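 active means blocking of liver enzyme CYP2C9 beyond about 50% at 5 µM, limit read from the data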
Numbers without * were called inactive; / = no result given; [ ] = dose if it differs, or a comment. The list is not random: actives were taken first. Their share in the collection is about 27%.

SMILES | CYP2C9 activ | Cav3 T inh | CYP2C19 act | HIV Rev-RRE inh | CYP2C19 inh | CYP2C9 inh
c1ccc(CCSc2nccn2-c2ccccc2)cc1 | 0.5 | -3.3 | 0.4 | 7 | 61* | 54*
O=C(Nc1ccccc1)c1ccc(S(=O)(=O)NCc2ccco2)cc1 | 1.1 | -0.89 | 1.1 | 5 | -14 | -9
COCCN1Cc2cccc(C(=O)NC(C)c3cccs3)c2C1=O (stereo unspecified) | 0.7 | 1 | 0.4 | 1 | 63* | 28
CCOc1ncccc1C(=O)OCc1nnc(-c2ccccc2)o1 | 0.7 | -1.2 | 0.2 | 0 | 84* | 28
CCn1c(SCc2nc(-c3cccs3)no2)nnc1-c1c[nH]c2ccccc12 | 0.4 | -3 | 0.9 | 7 | 15 | 57*
COc1ccc(C2=NN(C(=O)CSc3cn(C)c4ccccc34)C(c3ccc(OC)cc3)C2)cc1 (stereo unspecified) | 0.4 | -2.1 | 0.5 | 3 | 50* | 62*
Cn1c(=O)c2c(nc(CN3CCC(C(N)=O)CC3)n2Cc2ccccc2Cl)n(C)c1=O | 0.9 | 0.73 | 1 | / | -2 | 6
CN(C)/C=N/c1c(C(=O)NCc2ccccc2)nnn1Cc1ccccc1 | 0.9 | -0.24 | 1 | 6 | 0 | 6
NC(=O)C1(N2CCCCC2)CCN(C2CC(=O)N(Cc3cccs3)C2=O)CC1 (stereo unspecified) | 1.2 | / | 1 | 11 | -2 | -24
CCOc1ccc(S(=O)(=O)NCc2ccccn2)cc1 | 1.4 | 0.2 | 0.3 | 11 | 74* | -40
CCOc1cc(S(=O)(=O)NC2CCCC2)ccc1Cl | 1.3 | -3.2 | 0.6 | 13 | 38 | -31
Cc1cc(N2CCN(C3CCCC3)CC2)n2ncc(-c3ccccc3)c2n1 | 0.2 | / | 0.3 | / | 72* | 76*
CCC(=O)c1ccc(OCC(O)CN2CCN(S(=O)(=O)N3CCCCC3)CC2)cc1 (stereo unspecified) | 0.3 | 1.2 | 0.5 | 2 | 52* | 72*
C=C(C)CSC1=C(C#N)C(c2ccccc2Cl)CC(=O)N1 (stereo unspecified) | 0.3 | -2 | 0.4 | 4 | 58* | 70*
CCc1nn(-c2ccccc2)c2c1-c1cc(OC)c(OC)cc1C1(N2)C(=O)Nc2ccccc21 (stereo unspecified) | 0.2 | / | 0.8 | -3 | 19 | 82*
CCN(CC)C(=O)Oc1ccc(NC(C)=O)cc1 | 1.1 | -0.71 | 1.1 | 9 | -12 | -12
COc1ccccc1-c1c(C#N)c(SCC(=O)N2CCCC2)nc(C)c1C(N)=O | 1 | 0.96 | 1.1 | 2 | -7 | 2
N#CCc1c(C#N)c(N)nc(N2CCN(Cc3ccc4c(c3)OCO4)CC2)c1C#N | 0.5 | / | 1 | 8 | 0 | 54*
COc1ccc(C(=O)NCc2oc(-c3ccccc3)cc2C(=O)O)cc1 | 0.6 | 0.025 | 1 | 0 | 3 | 42
O=C(Nc1nccs1)C1CCCN1S(=O)(=O)c1ccc(F)cc1 (stereo unspecified) | 0.4 | 0.43 | 0.6 | 4 | 39 | 62*
C/C(N)=C(/C#N)C(=O)CSc1nnnn1-c1ccc(C)cc1 | 1.2 | 0.64 | 0.5 | -2 | 52* | -20
Cc1nnc(SCc2ccc(Cl)cc2Cl)[nH]c1=O | 0.2 | 0.8 | 0.9 | 3 | 11 | 80*
O=C(NCc1ccccc1)c1ccc(C(=O)N(C2CCCCC2)C2CCCCC2)cc1 | 0.8 | -5.9* | 0.9 | -2 | 9 | 17
Cc1nc2cc(C(F)(F)F)ccc2n1C1CCN(CC(=O)NC(C)(C)C)CC1 | 0.9 | 1.4 | 0.7 | 0 | 33 | 12
CCOC(=O)CSc1n[nH]c(NC(=O)c2ccccc2)n1 | 1 | 0.33 | 0.6 | 4 | 40 | -3
SMILES | CYP2C9 activ | Cav3 T inh | CYP2C19 act | HIV Rev-RRE inh | CYP2C19 inh | CYP2C9 inh
CC(C)C[C@H](NC(=O)OC(C)(C)C)c1nnc(SCc2cccc(F)c2)o1 | 0.9 | -3.4* | 0.7 | 10 | 35 | 8
CCOC(=O)CSc1nnc([C@H](C)NC(=O)OC(C)(C)C)o1 | 1.1 | 0.038 | 0.9 | -1 | 12 | -9
COC(=O)C(C(C)=O)C1=C/C(=N\S(=O)(=O)c2ccc(C)cc2)c2ccccc2C1=O (stereo unspecified) | 0.1 | -2.9 | 0.1 | 10 | 90* | 89*
CCC1(N(C(C)=O)c2ccc(OC)cc2)C(=O)c2ccccc2C1=O | 1.2 | 2.4 | 0.9 | 4 | 6 | -18
O=C(O)C1C2CCCCC2=C2CCCCC2C1C(=O)O (stereo unspecified) | 0.8 | 0.024 | 1 | 7 | 4 | 24
O=C(NC1CCS(=O)(=O)C1)OC1CCCCC1 (stereo unspecified) | / | -2.3 | / | 6 | / | /
O=C(C1CCCN(Cc2ccncc2)C1)N1CCc2ccccc2C1 (stereo unspecified) | 0.3 | 0.7 | 0 | 5 | 96* | 67*
O=C(NC(=S)Nc1cccc(Cl)c1N1CCCC1)c1ccc(-c2cccc([N+](=O)[O-])c2)o1 | 1 | -0.51 | 1 | 5 | -1 | 2
CCOC(=O)/C=C1\SCC(=O)N1CC(=O)Nc1ccccc1OC(F)F | 0.6 | 1 | 0 | 6 | 96* | 38
CCCCn1c(SCC(=O)Nc2nc(C)cs2)nnc1-c1cccnc1 | 1.1 | 0.63 | 1 | 4 | 0 | -6
COc1cc(OC)c(NC(=O)CS(=O)(=O)Cc2nc(-c3ccc(C)cc3)oc2C)cc1Cl | 0.7 | -4.9* | 0.7 | 10 | 31 | 35
Cc1ccc(C)c(NS(=O)(=O)c2cc(C(=O)Nc3cccc(N(C)S(C)(=O)=O)c3)ccc2C)c1 | 0.2 | -4.4* | 0.8 | 2 | 24 | 79*
O=C(Cn1c(=O)oc2ccccc21)Nc1nc(-c2ccccc2)cs1 | 1 | 1.5 | 1 | 3 | -4 | -1
CN(C(=S)NC1=CCS(=O)(=O)C1)C1CCCCC1 | 1 | 1 | 0.8 | 2 | 21 | 0
COc1ccc(CCNC(=O)c2n[nH]c(=O)c3ccccc23)cc1 | 1 | -1.4 | 1 | 7 | -2 | 5
CC(Sc1nc(NCc2ccccc2)nc(N2CCOCC2)n1)C(=O)Nc1ccccc1 (stereo unspecified) | 0.2 | / | 0.8 | 9 | 24 | 80*
COC(=O)c1ccc(COC(=O)CCc2nc(-c3ccccc3)c(-c3ccccc3)o2)cc1 | 0.1 | -5.2* | 0.3 | 9 | 67* | 86*
CCOC(=O)Nc1sc(NS(=O)(=O)c2ccccc2)nc1C | 0.2 | 0.38 | 1 | -2 | 0 | 81*
O=C(c1oc(=O)c2ccccc2c1-c1ccccc1)N1CCOCC1 | 1 | -0.37 | 1 | 4 | 0 | 2
CC(C)CC(NC(=O)C(COC(C)(C)C)NC(=O)C(Cc1ccc(O)cc1)NC(=O)C(CO)NC(=O)C(Cc1c[nH]c2ccccc12)NC(=O)C(Cc1cnc[nH]1)NC(=O)C1CCC(=O)N1)C(=O)N[C@@H](CCCN=C(N)N)C(=O)N1CCCC1C(=O)NNC(N)=O (stereo partly specified) | / | 0.12 | / | / | / | /
CC[C@@H](C)C(NC(=O)OC(C)(C)C)c1cn([C@@H](Cc2ccc(O)cc2)C(=O)N2CCN(C(=O)OC(C)(C)C)CC2)nn1 (stereo partly specified) | / | -0.64 | / | / | / | /
COC(=O)C1Cc2c([nH]c3ccccc23)CN1 (stereo unspecified) | 1.1 | 1.1 | 0.3 | 9 | 71* | -9
FC(F)(F)c1cccc(-c2ccc(-c3csnn3)o2)c1 | 0.8 | -0.018 | 0.4 | 21 | 56* | 23
Cc1cc(=O)oc(C)c1C(=O)N1CCN(C)CC1 | 1.1 | 0.67 | 1.1 | 4 | -13 | -8

Screening results deposited in PubChem by several laboratories.
